TRPC4 agonist = activators of mouse TRPC4 channel, primary screen, Fluo4 calcium, HEK293 TRPC4beta/mu-opioid cells. Short transient receptor potential channel 4 (Mus musculus), Q9QUQ5. Fluo4 calcium fluorescence; hits give high values. B-score at 10 µM. actives 0.49% (n = 310,000);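 active = B-score above 5 SD of library B-scores, and initial fluorescence ratio not above library mean plus 5 SD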;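 also: positive B-score marks a calcium rise read as TRPC4 activation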
Target sequence (Q9QUQ5 whole entry, looked up): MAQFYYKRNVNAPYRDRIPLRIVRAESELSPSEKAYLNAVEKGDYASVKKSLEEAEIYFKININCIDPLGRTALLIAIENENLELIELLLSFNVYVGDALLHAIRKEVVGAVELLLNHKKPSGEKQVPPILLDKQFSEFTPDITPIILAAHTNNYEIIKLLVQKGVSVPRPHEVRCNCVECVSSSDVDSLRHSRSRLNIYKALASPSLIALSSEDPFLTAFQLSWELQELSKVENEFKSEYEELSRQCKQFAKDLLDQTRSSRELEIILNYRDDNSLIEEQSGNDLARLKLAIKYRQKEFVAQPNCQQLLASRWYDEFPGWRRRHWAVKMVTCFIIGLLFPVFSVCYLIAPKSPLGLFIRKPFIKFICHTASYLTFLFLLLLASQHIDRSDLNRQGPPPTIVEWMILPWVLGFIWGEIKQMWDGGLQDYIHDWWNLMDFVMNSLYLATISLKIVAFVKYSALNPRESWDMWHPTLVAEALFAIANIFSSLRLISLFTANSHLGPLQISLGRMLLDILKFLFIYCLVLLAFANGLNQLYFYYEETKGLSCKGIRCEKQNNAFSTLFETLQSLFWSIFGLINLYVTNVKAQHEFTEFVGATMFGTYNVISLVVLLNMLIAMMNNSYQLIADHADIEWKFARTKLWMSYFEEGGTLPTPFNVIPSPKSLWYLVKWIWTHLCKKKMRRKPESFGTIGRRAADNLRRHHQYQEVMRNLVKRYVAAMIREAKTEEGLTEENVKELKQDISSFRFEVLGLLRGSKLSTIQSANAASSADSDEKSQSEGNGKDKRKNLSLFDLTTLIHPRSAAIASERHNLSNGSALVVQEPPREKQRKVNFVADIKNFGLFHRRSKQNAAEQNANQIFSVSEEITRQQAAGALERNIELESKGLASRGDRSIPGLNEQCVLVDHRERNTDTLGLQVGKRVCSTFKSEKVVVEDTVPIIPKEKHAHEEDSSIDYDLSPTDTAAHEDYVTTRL
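system = HEK293 cells stably co-expressing mouse TRPC4beta and mu-opioid receptor | schedule = Fluo4 dye loading 45 min at room temperature, 110 s recording | measure = B-scored integrated calcium fluorescence ratio | signal = Fluo4 calcium-sensitive dye fluorescence, kinetic, 1 Hz baseline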
TRPC4 inh = inhibitors of mouse TRPC4 channel, primary screen, Fluo4 calcium, HEK293 TRPC4beta/mu-opioid cells | AID 2247, 2010 | DAMGO-evoked Fluo4 calcium flux; hits give low values | Short transient receptor potential channel 4 (Mus musculus), Q9QUQ5 | B-score at 10 µM | actives 0.39% (n = 300,000);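 active = B-score over 3 SD under the library average, no early fluorescence shift, positive overall ratio signal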
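Signal: kinetic Fluo4 fluorescence imaging of calcium influx. Material: stable TRPC4beta/mu-opioid receptor HEK293 cells. Probe or stimulus: DAMGO in two steps, submaximal then maximal.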
TRPC6 inh = mouse TRPC6 channel inhibitors, primary screen, cell-based, HEK293, membrane potential dye. Short transient receptor potential channel 6 (Mus musculus), Q61143. ACh-evoked depolarization; hits give low values. B-score at 10 µM. actives 1.1% (n = 310,000). AID 2553, 2010;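 active = B-score under library mean minus 3 SD, initial fluorescence not abnormally high, positive integrated signal ratio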;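 also: B-score derived from integrated fluorescence ratio over the kinetic read; more negative B-score means stronger inhibition of depolarization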
TRPC6 activator = mouse TRPC6 channel activators, primary screen, cell-based, HEK293, membrane potential dye; Short transient receptor potential channel 6 (Mus musculus), Q61143; HEK293-TRPC6 membrane potential dye fluorescence; hits give high values; B-score at 10 µM; actives 0.13% (n = 310,000);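 active = B-score of the integrated fluorescence ratio above library mean plus 3 SD, and starting fluorescence ratio within library mean plus 5 SD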;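 also: higher score means more depolarization so channel activation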
TRPC4 PAM = positive allosteric modulators of TRPC4, primary screen, cell-based, mouse TRPC4beta, HEK293 mu-opioid, Fluo-4 calcium; DAMGO EC20, Fluo-4 Ca2+ flux; hits give high values; Short transient receptor potential channel 4 (Mus musculus), Q9QUQ5; B-score at 10 µM; actives 0.42% (n = 310,000);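 active = B-score of calcium response area above 5 SD of library B-scores, with initial fluorescence ratio within 5 SD of library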
TRPC4 sel inh 2 = mouse TRPC4 off-target activity of TRPC6 inhibitors, second screen; shares compounds with TRPC6 inh; HEK293 TRPC4/MOR, membrane potential dye fluorescence; channel activated by saturating DAMGO dose; inhibition, % at 10 µM; actives 42% (n = 920);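 active = compounds whose fluorescence signal differed from control wells by over 3 SD, either direction, in both duplicate plates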
TRPC4 spec = mouse TRPC4 modulation by TRPC6 hits, confirmation, selectivity assay for TRPC6 inhibitor project, cell-based, HEK293 TRPC4/mu-opioid, membrane potential dye. actives 61% (n = 920). AID 2777, 2010. shares compounds with TRPC6 inh. activity change, negative = inhibition, % at 10 µM. membrane potential fluorescence;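 active = rise or fall in signal beyond 3 SD of buffer-only wells in both replicate plates, either sign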;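 also: integrated kinetic ratio of fluorescence range over baseline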
HEK293 MPD ctr 2-1 = nonspecific membrane potential effects, parental HEK293, confirmation, counter-screen for TRPC6 inhibitor project, cell-based, second counter screen. shares compounds with TRPC6 inh. parental HEK293 membrane potential dye fluorescence; maximal acetylcholine challenge after compound addition. signal change vs control, % at 10 µM. actives 31% (n = 920). AID 2779, 2010;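 active = membrane potential signal moving either way by over 3 SD of the maximum-effect control, in both duplicate plates, meaning non-specific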
HEK293 MPD ctr-1 = membrane potential modulation in parental HEK293, confirmation, counter-screen for TRPC6 inhibitor project, cell-based | actives 60% (n = 920) | membrane potential signal change, % at 10 µM | AID 2780, 2010 | shares compounds with TRPC6 inh | parental HEK293 membrane potential dye fluorescence;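 active = membrane potential signal shifting up or down by more than 3 SD of buffer-only wells, on both duplicate plates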
HEK293 MPD ctr-2 = parental HEK293 membrane potential modulation, confirmation, counter-screen for TRPC6 modulator project, cell-based | shares compounds with TRPC6 inh | membrane potential dye fluorescence | membrane potential signal change, % at 10 µM | actives 51% (n = 2,400) | AID 488924, 2010;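 active = membrane potential signal moves up or down beyond 5 SD from buffer-only wells, on both duplicate plates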
HEK293 MPD ctr 2-2 = second check of TRPC6 modulator effects in parental HEK293 cells | actives 14% (n = 2,400) | shares compounds with TRPC6 inh | membrane potential dye fluorescence; after compound, maximal acetylcholine stimulation | inhibition, % at 10 µM;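 active = membrane potential signal drops by more than 5 SD from the mean control signal, in both duplicate plates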
TRPC4 ctr mod = TRPC4 modulation by TRPC6 hit compounds, confirmation, selectivity assay for TRPC6 modulator project, cell-based, HEK293 TRPC4/mu-opioid, membrane potential dye, mouse. shares compounds with TRPC6 inh. membrane potential fluorescence. percent change from control (negative = decrease, positive = increase), % at 10 µM. actives 69% (n = 2,400). AID 488927, 2010;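 active = membrane potential signal moved up or down beyond 5 SD of buffer control wells, in both duplicate plates, actives on both sides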
TRPC4/MOR inh 2 = mouse TRPC4 off-target activity of TRPC6 modulators, second screen. inhibition, % at 10 µM. actives 55% (n = 2,400). shares compounds with TRPC6 inh. HEK293 TRPC4/mu-opioid, membrane potential dye fluorescence; stimulated with maximal-effect DAMGO;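 active = drop in membrane potential signal beyond 5 SD of the control wells in both duplicate plates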;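 also: TRPC4 counter screen for TRPC6 hits run under conditions tuned for TRPC6 not TRPC4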
TRPC6 block conf = mouse TRPC6 channel inhibitors, confirmation, HEK293 cells, membrane potential dye, duplicate; ACh-evoked depolarization; inhibition, % at 10 µM; shares compounds with TRPC6 inh; actives 43% (n = 3,300); AID 488960, 2010;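 active = fluorescence ratio falls more than 5 SD below the full-stimulation control mean, in both duplicate runs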;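 also: integrated fluorescence ratio of peak minus minimum over baseline after agonist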
TRPC6 act confirm = mouse TRPC6 channel activators, confirmation, HEK293 cells, membrane potential dye, duplicate. shares compounds with TRPC6 inh. HEK293-TRPC6 membrane potential dye fluorescence, FDSS. activation, % at 10 µM. actives 11% (n = 2,800). AID 488961, 2010;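 active = ratio signal rise beyond 5 SD above unstimulated control wells' mean, seen in both duplicate runs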
Each line names hits and unclear results; the compound was inactive in the other large screens (follow-up assays come after a bar, where shown). In the library only some 2.3% were active in any assay of this set; here they are far more common.

Cn1cc(CN2CCN(c3ccccc3)CC2)c2ccccc21	TRPC6 inh -5.55 | HEK293 MPD ctr-2 inactive | HEK293 MPD ctr 2-2 inactive | TRPC4 ctr mod 12.0% | TRPC4/MOR inh 2 43.0% | TRPC6 block conf inactive | TRPC6 act confirm inactive
CCOC(=O)c1cnc2c(Cl)cccc2c1NCCCN1CCOCC1	TRPC6 inh -6.3 | HEK293 MPD ctr-2 -187% | HEK293 MPD ctr 2-2 inactive | TRPC4 ctr mod -30% | TRPC4/MOR inh 2 38% | TRPC6 block conf 44% | TRPC6 act confirm inactive
CCNCCOC(c1ccccc1)c1ccccc1	TRPC6 inh -5.8 | HEK293 MPD ctr-2 142% | HEK293 MPD ctr 2-2 inactive | TRPC4 ctr mod 27% | TRPC4/MOR inh 2 36% | TRPC6 block conf inactive
CCCCn1c(N)c(N(CCOC)C(=O)COC(=O)COc2cc(C)c(Cl)cc2C(C)C)c(=O)[nH]c1=O	none
O=C(NCCCN1CCCC1)c1ccc2c(c1)N(Cc1cccc(Cl)c1)C(=O)c1ccccc1S2=O (stereo unspecified)	none
O=C(c1ccc2c(=O)n3c(nc2c1)CCCCC3)N1CCN(C(c2ccccc2)c2ccccc2)CC1	TRPC6 inh -11 | TRPC4 sel inh 2 inactive | TRPC4 spec -9.3% | HEK293 MPD ctr 2-1 inactive | HEK293 MPD ctr-1 inactive | TRPC6 block conf inactive | TRPC6 act confirm inactive
Cc1ccc(NC(=S)NC(=O)C2CCC2)cc1C	none
O=C1CCCc2ccccc2N1Cc1ccccc1	none
CCOC(=O)c1cnc2c(C)cc(C)cc2c1NCCCN1CCOCC1	TRPC6 inh -8.8 | TRPC4 sel inh 2 70% | TRPC4 spec inactive | HEK293 MPD ctr 2-1 -14% | HEK293 MPD ctr-1 inactive | TRPC6 block conf 65% | TRPC6 act confirm inactive
CCOCCCn1cnc2c(c1=O)c1nc3ccccc3nc1n2-c1ccccc1	none
CCCC(=O)NC(c1ccc(C(C)C)cc1)c1ccc2cccnc2c1O (stereo unspecified)	TRPC6 inh -6.4 | HEK293 MPD ctr-2 inactive | HEK293 MPD ctr 2-2 inactive | TRPC4 ctr mod inactive | TRPC4/MOR inh 2 inactive | TRPC6 block conf inactive | TRPC6 act confirm inactive
N#Cc1c(-c2cccs2)nc(SCC(=O)c2cccs2)[nH]c1=O	TRPC6 activator 12 | HEK293 MPD ctr-2 114% | HEK293 MPD ctr 2-2 inactive | TRPC4 ctr mod 26% | TRPC4/MOR inh 2 inactive | TRPC6 block conf inactive | TRPC6 act confirm 40%
OCCCC1CCCN(Cc2cn[nH]c2-c2ccc(F)cc2F)C1 (stereo unspecified)	none
O=C(CN(CC1CCCO1)C(=O)CNS(=O)(=O)c1ccc(Cl)cc1)NCCc1ccccc1 (stereo unspecified)	none
Cc1cc(=O)n2nc(N3CCCC(C(=O)N4CCc5ccccc54)C3)sc2n1 (stereo unspecified)	TRPC6 inh -8.73 | TRPC4 sel inh 2 inactive | TRPC4 spec inactive | HEK293 MPD ctr 2-1 inactive | HEK293 MPD ctr-1 inactive | TRPC6 block conf inactive | TRPC6 act confirm inactive
Cc1cccc(C(=O)OCC(=O)NCCCc2ccccc2)c1	none
CC(C)(C)CN1CCC(Oc2cccc(C(=O)N3CCC[C@H]3CO)c2)CC1	none
CCOC(=O)c1cnc2c(C(F)(F)F)cccc2c1NCCCN1CCOCC1	TRPC6 inh -7.2 | HEK293 MPD ctr-2 -185% | HEK293 MPD ctr 2-2 inactive | TRPC4 ctr mod -34% | TRPC4/MOR inh 2 52% | TRPC6 block conf inactive | TRPC6 act confirm inactive
Oc1ccc(N=Nc2ccc(Br)cc2)c(O)c1	TRPC6 inh -5.35 | HEK293 MPD ctr-2 inactive | HEK293 MPD ctr 2-2 inactive | TRPC4 ctr mod inactive | TRPC4/MOR inh 2 inactive | TRPC6 block conf inactive | TRPC6 act confirm inactive
CCCCOc1ccc(C2C(C(=O)c3ccc(C)o3)=C(O)C(=O)N2CC2CCCO2)cc1 (stereo unspecified)	none
O=[N+]([O-])c1ccc2nc(-c3ccncc3)[nH]c2c1	TRPC6 inh -6.4 | HEK293 MPD ctr-2 -304% | HEK293 MPD ctr 2-2 60% | TRPC4 ctr mod -52% | TRPC4/MOR inh 2 36% | TRPC6 block conf inactive | TRPC6 act confirm inactive
CN(C)CCCN(C(=O)c1ccco1)c1nc2ccc(F)cc2s1	TRPC6 inh -5.57 | HEK293 MPD ctr-2 -149.5% | HEK293 MPD ctr 2-2 78.5% | TRPC4 ctr mod -39.0% | TRPC4/MOR inh 2 84.5% | TRPC6 block conf 63.5% | TRPC6 act confirm inactive
N=c1c(C(=O)NCC2CCCO2)cc2c(=O)n3ccccc3nc2n1Cc1ccccc1Cl (stereo unspecified)	TRPC6 inh -6.7, TRPC4 PAM 78 | TRPC4 sel inh 2 48% | TRPC4 spec inactive | HEK293 MPD ctr 2-1 inactive | HEK293 MPD ctr-1 -456% | TRPC6 block conf inactive | TRPC6 act confirm inactive

Screens from PubChem.
